Data set [1] is described as follows: Cytotoxicity against human MIAPaCa2 cells assessed as reduction in cell growth after 72 hrs by cell titer glo assay. The format is functional, cell-based. To be noted: MIA PaCa-2, 72 h.
In data set [2] the test system is MCF7. Nature of the data set: Cytotoxicity against human MCF7 cells assessed as reduction in cell growth after 72 hrs by cell titer glo assay. The format is functional, cell-based. The following applies: MCF7, 72 h. The essentials:
(§1)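 IC50, the concentration giving 50% inhibition of cell growth, was read from plots of inhibition against concentration. Values were calculated from three independent experiments.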
Background: In ATP-based viability assays light output follows the ATP content of the culture.

Data set [3] has as its system MDA-MB-231. Briefly: Cytotoxicity against human MDA-MB-231 cells assessed as reduction in cell growth after 72 hrs by cell titer glo assay. The following applies: MDA-MB-231, 72 h. The format is functional, cell-based. The essentials:
as §1

Data set [4] has as its system HeLa. Briefly: Cytotoxicity against human HeLa cells assessed as reduction in cell growth after 72 hrs by cell titer glo assay. The class given is functional, cell-based.
Another data set relates to MCF10. Briefly: Cytotoxicity against human MCF10 cells assessed as reduction in cell growth after 72 hrs by cell titer glo assay. The class given is cell-based. The following applies: MCF10, 72 h. The essentials:
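Non-tumour mammary epithelial cells exposed to an 8-point series (33.3, 11.1, 3.7, 1.23, 0.41, 0.137, 0.0457, 0.0152 μM). IC50 is the concentration giving 50% growth inhibition, read from the plot of inhibition against concentration and calculated from three independent experiments.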

Data set [5] is described as follows: Cytotoxicity against human MCF10 cells assessed as cell viability at 33.3 uM after 72 hrs by cell titer glo assay. The following applies: read-out: Activity. The format is cell-based. The essentials:
(§2)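 The highest concentration tested was 33.3 μM, in a series running down to 0.0152 μM. Results came from three independent experiments.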

Data set [6] has as its system MDA-MB-231. Nature of the data set: Cytotoxicity against human MDA-MB-231 cells assessed as cell viability at 33.3 uM after 72 hrs by cell titer glo assay. To be noted: MDA-MB-231, 72 h, read-out: Activity. The format is functional. The method in brief: as §2
The test system of data set [7] is MCF7. Briefly: Cytotoxicity against human MCF7 cells assessed as cell viability at 33.3 uM after 72 hrs by cell titer glo assay. The class given is functional. The following applies: MCF7, 72 h, read-out: Activity. The method in brief:
as §2

Data set [8] in a line: Cytotoxicity against human MIAPaCa2 cells assessed as cell viability at 33.3 uM after 72 hrs by cell titer glo assay. The class given is functional. To be noted: MIA PaCa-2, 72 h, read-out: Activity. The essentials: as §2
Data set [9] concerns HeLa. Briefly: Cytotoxicity against human HeLa cells assessed as cell viability at 33.3 uM after 72 hrs by cell titer glo assay. The format is functional. The following applies: read-out: Activity. The method in brief: as §2

Our source for the IC50 and viability values is ChEMBL document CHEMBL3797090, “One-pot synthesis of 1,4-dihydroxy-2-((E)-1-hydroxy-4-phenylbut-3-enyl)anthracene-9,10-diones as novel shikonin analogs and evaluation of their antiproliferative activities” (Bioorg Med Chem Lett, 2016).

pIC50: −log10 of the molar value.

As a reminder, the pIC50 is the negative decadic logarithm of the IC50, by convention in mol/L. Consider `CC(C)=CC[C@@H](O)C1=CC(=O)c2c(O)ccc(O)c2C1=O` [SHIKONIN], for which the pIC50 is 7.40 in data set [1]; 5.26 in the data set with MCF7 [2]; 5.40 in the data set with MDA-MB-231 [3]; 5.19 in the data set on HeLa [4]; 5.34 with MCF10.

As to `O=C1c2ccccc2C(=O)c2c(O)c(C(O)C/C=C/c3ccc(Cl)cc3)cc(O)c21` (stereo unspecified), the pIC50 was 4.56 in data set [1], 4.49 in the data set on MCF7 [2], 4.54 in the data set with MDA-MB-231 [3] and 4.56 with HeLa [4]. In addition, in data set [5], the viability at 72 h, 33.3 µM was greater than 50%.

`O=C1c2ccccc2C(=O)c2c(O)c(C(O)C/C=C/c3cccc(Br)c3)cc(O)c21` (stereo unspecified): the pIC50 is 4.56 in [1], 4.50 in the data set with MCF7 [2] and 4.54 in the data set with HeLa [4]. Also, the viability at 72 h, 33.3 µM in data set [5] is greater than 50%. Moreover, the viability at 33.3 µM in the data set on MDA-MB-231 [6] was greater than 50%.

As for `Cc1cccc(/C=C/CC(O)c2cc(O)c3c(c2O)C(=O)c2ccccc2C3=O)c1` (stereo unspecified), the values for the pIC50 (in data set [1]; in the data set on MCF7 [2]; in the data set with HeLa [4]) were 4.55, 4.48 and 4.57, respectively. The viability at 72 h, 33.3 µM in data set [5] is greater than 50%. In the data set on MDA-MB-231 [6], the viability at 33.3 µM is greater than 50%.

In the case of `Cc1ccc(/C=C/CC(O)c2cc(O)c3c(c2O)C(=O)c2ccccc2C3=O)cc1` (stereo unspecified), the viability at 72 h, 33.3 µM in [5] was greater than 50%. Besides, the viability at 33.3 µM (in the data set on MCF7 [7]; with MDA-MB-231 [6]; in [8]) was greater than 50% in each case. In addition, the pIC50 in the data set on HeLa [4] is 4.54.

Regarding `O=C1c2ccccc2C(=O)c2c(O)c(C(O)C/C=C/c3ccc(F)cc3)cc(O)c21` (stereo unspecified), the pIC50 in data set [1] is 4.63; in the data set with MCF7 [2] it was 4.55; with MDA-MB-231 [3] it was 4.55; in the data set on HeLa [4], 4.48. Moreover, the viability at 72 h, 33.3 µM in data set [5] is greater than 50%.

In the case of `COc1ccc(/C=C/CC(O)c2cc(O)c3c(c2O)C(=O)c2ccccc2C3=O)cc1` (stereo unspecified), the negative-log IC50 (pIC50) is 4.58 in data set [1], 4.48 with MCF7 [2], 4.57 with MDA-MB-231 [3] and 4.62 with HeLa [4]. Moreover, in data set [5], the viability at 72 h, 33.3 µM is greater than 50%.

As for `O=C1c2ccccc2C(=O)c2c(O)c(C(O)C/C=C/c3ccccc3Cl)cc(O)c21` (stereo unspecified), the viability at 72 h, 33.3 µM in [5] was greater than 50%. Moreover, the figures for the pIC50 with MCF7 [2] and in the data set on HeLa [4] were 4.50 and 4.57, respectively. The viability at 33.3 µM in [8] was greater than 50%.

In the case of `O=C1c2ccccc2C(=O)c2c(O)c(C(O)C/C=C/c3cccc(F)c3)cc(O)c21` (stereo unspecified), the pIC50 was 4.58 in data set [1], 4.49 in the data set on MCF7 [2], 4.58 with MDA-MB-231 [3] and 4.60 with HeLa [4]. Further, the viability at 72 h, 33.3 µM in [5] was greater than 50%.

Regarding `O=C1c2ccccc2C(=O)c2c(O)c(C(O)C/C=C/c3ccccc3)cc(O)c21` (stereo unspecified), the viability at 72 h, 33.3 µM in data set [5] is greater than 50%. In addition, the viability at 33.3 µM (in the data set on MCF7 [7]; in the data set with MDA-MB-231 [6]; in data set [8]) was greater than 50% in each case. In the data set on HeLa [4], the pIC50 is 4.73.

For the compound `O=C1c2ccccc2C(=O)c2c(O)c(C(O)C/C=C/c3cccc(Cl)c3)cc(O)c21` (stereo unspecified), the pIC50 in data set [1] is 4.58; with MCF7 [2], 4.49; in the data set with MDA-MB-231 [3], 4.51; in the data set on HeLa [4], 4.59. Moreover, the viability at 72 h, 33.3 µM in data set [5] is greater than 50%.

In the case of `O=C1C2=C(C(=O)c3ccccc31)C(O)C1=C(O)CC(c3ccccc3)C1=C2O` (stereo unspecified), the pIC50 in [1] was 4.56; with MDA-MB-231 [3], 4.54; in the data set on HeLa [4], 4.53. Also, the viability at 72 h, 33.3 µM in data set [5] was greater than 50%. Moreover, the viability at 33.3 µM with MCF7 [7] is greater than 50%.

For the compound `COc1cccc2c1C(=O)c1c(O)c3c(c(O)c1C2=O)C[C@@](O)(C(=O)CO)C[C@@H]3O[C@H]1C[C@H](N)[C@H](O)[C@H](C)O1` [DOXORUBICIN], the negative-log IC50 (pIC50) with MDA-MB-231 [3] and in the data set on MCF10 was 6.80 each time.

Consider `O=C1c2ccccc2C(=O)c2c(O)c(C(O)C/C=C/c3ccc(Br)cc3)cc(O)c21` (stereo unspecified), for which the viability at 72 h, 33.3 µM in data set [5] was greater than 50%. Besides, the viability at 33.3 µM (with MCF7 [7]; in the data set on MDA-MB-231 [6]; in the data set on HeLa [9]; in data set [8]) was greater than 50% in each case.

With `Cc1ccccc1/C=C/CC(O)c1cc(O)c2c(c1O)C(=O)c1ccccc1C2=O` (stereo unspecified), the pIC50 in [1] is 4.58; with MCF7 [2] it was 4.48; in the data set on HeLa [4], 4.55. In addition, the viability at 72 h, 33.3 µM in [5] is greater than 50%. Besides, the viability at 33.3 µM in the data set on MDA-MB-231 [6] was greater than 50%.

For `COc1cccc(/C=C/CC(O)c2cc(O)c3c(c2O)C(=O)c2ccccc2C3=O)c1` (stereo unspecified), the pIC50 was 4.57 in data set [1] and 4.55 in the data set with HeLa [4]. In [5], the viability at 72 h, 33.3 µM is greater than 50%. The viability at 33.3 µM in the data set on MCF7 [7] and in the data set with MDA-MB-231 [6] was greater than 50% each time.

Regarding `O=C1c2ccccc2C(=O)c2c(O)c(C(O)C/C=C/c3ccccc3Br)cc(O)c21` (stereo unspecified), the pIC50 was 4.57 in data set [1], 4.51 with MCF7 [2], 4.51 in the data set with MDA-MB-231 [3] and 4.59 with HeLa [4]. Further, the viability at 72 h, 33.3 µM in [5] was greater than 50%.

`O=C1c2ccccc2C(=O)c2c(O)c(C(O)C/C=C/c3ccccc3F)cc(O)c21` (stereo unspecified): the figures for the pIC50 (in data set [1]; in the data set with MDA-MB-231 [3]; in the data set with HeLa [4]) were 4.56, 4.54 and 4.54, respectively. Besides, the viability at 72 h, 33.3 µM in [5] was greater than 50%. Also, in the data set with MCF7 [7], the viability at 33.3 µM is greater than 50%.

As for `COc1ccccc1/C=C/CC(O)c1cc(O)c2c(c1O)C(=O)c1ccccc1C2=O` (stereo unspecified), the viability at 72 h, 33.3 µM in data set [5] is greater than 50%. Also, the viability at 33.3 µM (in the data set with MCF7 [7]; in the data set with MDA-MB-231 [6]; in [8]) was greater than 50% throughout. In addition, the pIC50 with HeLa [4] was 4.54.
